Experiments:
MS2 coat protein [1] = assay: apparent Kd, MS2 coat protein; higher = weaker binding; RNA-MaP array; theophylline 2 mM where present
Procedure, shortened: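 Green signal from SNAP-549-labelled MS2 coat protein was normalised to red-channel RNA signal and to the median Fmax of control clusters. The protein was titrated from 0.7 or 1.5 nM, doubling to 3 µM, without and then with constant ligand, over designs transcribed by stalled E. coli RNA polymerase on Illumina sequencing-chip clusters, in 100 mM Tris-HCl pH 7.5, 80 mM KCl, 4 mM MgCl2, BSA, DTT, yeast tRNA and Tween-20. The apparent Kd is the median of filtered per-cluster binding-curve fits.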

MS2 coat protein [2] = assay: apparent Kd, MS2 coat protein; higher = weaker binding; RNA-MaP array
Procedure, shortened: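 In Tris-HCl pH 7.5 buffer with KCl, MgCl2, BSA, DTT, tRNA and Tween20, with or without input ligand, fluorescently labeled MS2 coat protein at 1.5 nM to 3 μM was incubated at room temperature with designed RNAs. The RNAs had been transcribed on an Illumina sequencing chip from sequenced DNA templates, and incubation ran 0.8–1.5 h at the lowest to 10–20 min at the highest concentrations. Apparent Kd is the median of binding-curve fits for individual clusters. Designs measured on fewer than 10 clusters were excluded.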

[3] = designed as: OFF switch for theophylline, no ligand
[4] = ligand present: theophylline, designed as: OFF switch for theophylline
[5] = designed as: ON switch for theophylline, no ligand
[6] = ligand present: theophylline, designed as: ON switch for theophylline
[7] = designed as: OFF switch for flavin mononucleotide, no ligand
[8] = ligand present: flavin mononucleotide, designed as: OFF switch for flavin mononucleotide
[9] = designed as: ON switch for flavin mononucleotide, no ligand
[10] = ligand present: flavin mononucleotide, designed as: ON switch for flavin mononucleotide
[11] = designed as: ON switch for tryptophan, no ligand
[12] = ligand present: tryptophan, designed as: ON switch for tryptophan

| Sequence | apparent Kd (MS2 coat protein [2]; [7]) [nM] | apparent Kd (MS2 coat protein [2]; [8]) [nM] | other results |
| --- | --- | --- | --- |
| CUCUGGUGCUGAGUGAGUGUCGUGACUGAUACCAGAUGCCUUUACAUCCCUUGGCAGCAGUACAUGAGGAUCACCCAUGUAUUCC |  |  | apparent Kd (MS2 coat protein [1]; [3]): 22.1 nM; apparent Kd (MS2 coat protein [1]; [4]): 182 nM |
| UAAAACAUGAGGAUCACCCAUGUAAUUGAUACCAGAGUGAUGAUCCUCCCUUGGCAGCAAAUAACGCAUUGGAAACAAUGCGAAA |  |  | apparent Kd (MS2 coat protein [1]; [5]): 56.4 nM; apparent Kd (MS2 coat protein [1]; [6]): 189 nM |
| AUAAACCUAACAUGAGGAUCACCCAUGUCCUCCGUCGGUCGAAGAAGGAGUAAUGCUUAUUUUUACUAGGAUAUUCGUAAUCAC | 90.2 | 216 |  |
| UAGGUGCUAGGAGGAUAUUGUGAAUUUAAUUUUCAAGAAGGCCUGAACAGACUGCACAUGAGGAUCACCCAUGUAUCCAACGUC | 17.2 | 11.7 |  |
| ACUAAACCACAGAAGGAACUGAGUGCGCAAAAGUAAGGAUAUGUAAACAAUAACAUGAGGAUCACCCAUGUGACAGUAAGUUUA |  |  | apparent Kd (MS2 coat protein [2]; [9]): 8.31 nM; apparent Kd (MS2 coat protein [2]; [10]): 7.2 nM |
| UGGAAGAUUGAAGGAUAUCCGGUCAAUUAAUAUGGAGAAGGUCAAUAUAUGGACAUGAGGAUCACCCAUGUAGAGUCAACUCGA |  |  | apparent Kd (MS2 coat protein [2]; [9]): 38.5 nM; apparent Kd (MS2 coat protein [2]; [10]): 26.8 nM |
| ACGGUAGGCUAGAAGGCCCGGACUCGCCCAGAGGGAGGAUAUAGCAUUGGCGUACUACAUGGCACAUGAGGAUCACCCAUGUAA | 35.4 | 30.6 |  |
| AGAUCUAACGCAGGAUAUAGUGCGGGAAAACCUAAACAUGAGGAUCACCCAUGUCUGCUACAAAGCUAGAAGGGCGUUCGGGAA |  |  | apparent Kd (MS2 coat protein [2]; [9]): 46.4 nM; apparent Kd (MS2 coat protein [2]; [10]): 23.8 nM |
| GAAUGGAAACUAGGAUAUCGGCAGGAGCGGGAGCGAGAAGGAGUUUACUCGGUAUACAUGAGGAUCACCCAUGUGGGUGUGCUG | 294 | 252 |  |
| ACUCCGUCGUAGAAGGGAAAAUGCUUGGCGUCUCUCGGGUACAUGAGGAUCACCCAUGUUACGGUUCAGGAUAUACAGACUGCU | 10.5 | 10.6 |  |
| UGCUAAAGUGAGAAGGGUGGACCACUCAUCGAGUAUGACACAUGAGGAUCACCCAUGUACGCUCCACAGGAUAUCAAAUUGAGG |  |  | apparent Kd (MS2 coat protein [2]; [9]): 156 nM; apparent Kd (MS2 coat protein [2]; [10]): 28.8 nM |
| AGCGUGUAAGGAUAUUGAUCUCCACUUCUGUAGGUCGGUGACAAGAAGGUACAUGAGGAUCACCCAUGUCCAUG | 19.8 | 21.7 |  |
| AGCGUGUAAGGAUAUCCAAUUGAUGGGAGCGGAUCUUCCCAGGAGAAGGUACAUGAGGAUCACCCAUGUGGCGC | 37.2 | 35 |  |
| CCUAGACAUGAGGAUCACCCAUGUUAUUGUCUUCAAGGAUAUCGAUGUCUCUCAUAGGCACGAGAAGGUGACUCCU |  |  | apparent Kd (MS2 coat protein [2]; [9]): 85.2 nM; apparent Kd (MS2 coat protein [2]; [10]): 67.1 nM |
| CCAGAAGCAGGAUAUACAUGAGGAUCACCCAUGUUAAACAAUAUGACGAGCAUAGUCAGUAGAAGGGCAACUCA | 18.8 | 16.1 |  |
| CUCCCAAACAAGAAGGGCGUCGAGUACGGUGAACUUGCCACAUAACAUGAGGAUCACCCAUGUACGCAGGAUAUUGGAGCGUUU | 138 | 234 |  |
| AACAAAAGGAAGAAGGCAGUUAAACAUGAGGAUCACCCAUGUGGGACGCGGGAAAUCAACGAGACUGAGGAUAUUCAUUAAGAA | 9.84 | 20.9 |  |
| GCUGGACAUGAGGAUCACCCAUGUGAGGAUAUGAGAAGUAUCAUGCACCCGAUCCAUCUCAGAAGGCACAGGUG | 71.5 | 258 |  |
| CGUAUGGGUGUCAGGAUAUGCGGGACGCUGUUACUGCAGAAGGGACAUGAGGAUCACCCAUGUAGUUCCAGACC | 18.4 | 33.3 |  |
| UAGUACAUGAGGAUCACCCAUGUCGGAGGUCGAGGACCGGUACGGCCGCCACUCGGUCAUGCCCUACGAUACGACAGGAAUCUGU |  |  | apparent Kd (MS2 coat protein [2]; [11]): 22.2 nM; apparent Kd (MS2 coat protein [2]; [12]): 16.8 nM |
| UGACGUGGUAAGAAGGCAAGAGCAGGGCAGGAUUGAGGAUAUUACGGACAGACAUGAGGAUCACCCAUGUAGAGCCAUAACCGG |  |  | apparent Kd (MS2 coat protein [2]; [9]): 8.55 nM; apparent Kd (MS2 coat protein [2]; [10]): 7.89 nM |
| AACAAAUGGGAAGGAUAUCGUUACAUGAGGAUCACCCAUGUCUACCUUGGGAGCGGUAGCUAUGUCGAGAAGGUCCAUGCGCGA |  |  | apparent Kd (MS2 coat protein [2]; [9]): 394 nM; apparent Kd (MS2 coat protein [2]; [10]): 84.1 nM |
| GUGACUAGCGUAAGGAUAUUCACGAGCGGCGGCUUGAAGAAGGUACAUGAGGAUCACCCAUGUAGGGUAAUCAA | 41.6 | 44.3 |  |

| Sequence | apparent Kd (MS2 coat protein [2]; [7]) [nM] | apparent Kd (MS2 coat protein [2]; [8]) [nM] | other results |
| --- | --- | --- | --- |
| AUGUUCCGUUAGAAGGUGUUGAGUGGAGGCUCACAAGGAUAUAACUUCCUCGUCGAUGACAUGAGGAUCACCCAUGUAGCACAA | 50.3 | 38.1 |  |
| ACCCACAGAGGAUAUACAGCGAAACCUCAUAUUAAAUAUUCACAUGAGGAUCACCCAUGUAGAAGGCUGGAGAA | 10.9 | 38.8 |  |
| ACACGUGACAAGGAUACCAGCCUGGCUAGUUCAAACCCUCACAUGAGGAUCACCCAUGUAGGCCCUUGGCAGCCUAUAGUCUAAG |  |  | apparent Kd (MS2 coat protein [2]; [3]): 31.9 nM; apparent Kd (MS2 coat protein [2]; [4]): 83.9 nM |
| GACGUCGCCUUAGGAUAUGCCCAUUACAUGAGGAUCACCCAUGUUUCUUAAAGAGGAUCCGCAUGGCAGAAGGAAGGUCUCCAC | 25.4 | 59.4 |  |
| GAAUCUACAAACGAUACCAGAUCCGGCUGCCACAUGAGGAUCACCCAUGUCUAGCGACUCAUCCCUUGGCAGCGUGUGCAUCCCG |  |  | apparent Kd (MS2 coat protein [2]; [5]): 508 nM; apparent Kd (MS2 coat protein [2]; [6]): 781 nM |
| AAUAUUAUGUCGGCCGCCACUUCCCACAAGAGGUGCCUGCACCCACAUGAGGAUCACCCAUGUCGAAGGACCGGGACGCUCAAUU |  |  | apparent Kd (MS2 coat protein [2]; [11]): 16.8 nM; apparent Kd (MS2 coat protein [2]; [12]): 15.6 nM |
| CUGUAGACAGGAUAUGUUGUGCCGUACAUGAGGAUCACCCAUGUGAGAUCUCGCUACCAUACAGAAGGGUCUAAAC | 43.2 | 57.4 |  |
| GACCUCCUGCGAGCACAUGAGGAUCACCCAUGUAAGGACCUGAGAAGGCACCGUUAAGAUUGGAGUGAGGAUAUCAGGAUAUAG | 23.5 | 19.7 |  |
| AUACCUAGUGAAGGAUAUCCAAAUAACUAUAGAGGAGAAGGACACAUUCUAACAUGAGGAUCACCCAUGUCCCGCCGUCUUACC |  |  | apparent Kd (MS2 coat protein [2]; [9]): 14.4 nM; apparent Kd (MS2 coat protein [2]; [10]): 11.9 nM |
| GAGUACAGGGAGAAGGUGUAUUAAUACGCACGGCUGGUCACAUGAGGAUCACCCAUGUCGCAUAACAAGGAUAUCCGACUAAUC | 139 | 213 |  |
| CUCCUCGUAGGAUAUCGCACCGCGUACAUGAGGAUCACCCAUGUGAUUCUAUAGAUUAAGCGAGAAGGACGACAGG | 376 | 269 |  |
| CAAUCUACCACCGGCCUACUGUACACUCGCCGAGGACCGGUACGGCCGCCACUCGACGUUCGACAUGAGGAUCACCCAUGUGGGU |  |  | apparent Kd (MS2 coat protein [2]; designed as: OFF switch for tryptophan, no ligand): 168 nM; apparent Kd (MS2 coat protein [2]; ligand present: tryptophan, designed as: OFF switch for tryptophan): 334 nM |
| UCAAGCAUGGAGAAGGCCCGGGUUGACACGUCGGGAGGAUAUCCAGACUCACAUGAGGAUCACCCAUGUUAUUGCGGCGACUCC | 40.3 | 57 |  |
| UUGAACAUGAGGAUCACCCAUGUGGAUGAUACCAGCUAAAACAUAAGCCCUUGGCAGCAUUAAAAUGAAAUAUCGAAAAGGAAAG |  |  | apparent Kd (MS2 coat protein [2]; [5]): 143 nM; apparent Kd (MS2 coat protein [2]; [6]): 54.9 nM |
| GUUACAUGAGGAUCACCCAUGUGGGCUGUAUGUAGCGCACCUGAGGAUAUGGCCCGGAGGUAGGACCAGAAGGCAGCGAAGAGC | 65.4 | 55.3 |  |
| CCACAGUAUAAAGGAUAUGCGGCCACGGCAACAGCAGAAGGUUAUGCCACUGUACAUGAGGAUCACCCAUGUCCAACUUUCCCU |  |  | apparent Kd (MS2 coat protein [2]; [9]): 23.8 nM; apparent Kd (MS2 coat protein [2]; [10]): 11.9 nM |
| AGGCUAUGUGAGAAGGCCGAAUGCCUAUAGUGCGGAGGAUAUCAAUCAACAUGAGGAUCACCCAUGUAGCAAAUCGUAGUUCUC |  |  | apparent Kd (MS2 coat protein [2]; [9]): 84.3 nM; apparent Kd (MS2 coat protein [2]; [10]): 60.1 nM |
| AGAACCAUAGUAGGAUAUGAGACGUUAUUGGUAACAGAAGGACUAGCUGUAACAUGAGGAUCACCCAUGUGGGCCGGACAGAGG |  |  | apparent Kd (MS2 coat protein [2]; [9]): 14.1 nM; apparent Kd (MS2 coat protein [2]; [10]): 11.5 nM |
| GUCAUUCUCAACAUGAGGAUCACCCAUGUCGGUUAUCUGGGCUAGGAUAUCACGAUGCCACUGCGUGAGAAGGAGCGUUCGAUA | 67.3 | 27.5 |  |
| CUUCGGCCCAGGGAGAUGACCACAUGAGGAUCACCCAUGUACAGAAGGAGUAUCGGUAGGCCAUACUAGGAUAUGUGAAUAGAC |  |  | apparent Kd (MS2 coat protein [2]; [9]): 25.8 nM; apparent Kd (MS2 coat protein [2]; [10]): 31.4 nM |
| UUAGUAACCACAGGAUAUGCGGACGGGUGAAGGGCAGAAGGGUGGGAGUGCACAUGAGGAUCACCCAUGUAACACGCCAUAUUU |  |  | apparent Kd (MS2 coat protein [2]; [9]): 17.7 nM; apparent Kd (MS2 coat protein [2]; [10]): 8.65 nM |
| UCCUAGCGACAGAAGGUAGGCAAGAGACGCCCUCAACGACAUGAGGAUCACCCAUGUGGGACCACUAAGGAUAUGUAUGCCGAC | 84.6 | 66.5 |  |

From the EternaBench riboswitch data
